Screening results from PubChem BioAssay.
FID counter – fluorescent intercalator displacement, NS3 helicase counter-screen. DNA fluorescent intercalator displacement, fluorescence. inhibition, % at 7.9 µM. 0.17% of 290,000 active; in the data active means inhibition above about 37%;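 further: 0% = vehicle and 100% = reference compound; higher means more ethidium bromide displaced from hairpin DNA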
TRPC4 potent – allosteric potentiators of mouse TRPC4 channel; Q9QUQ5; HEK293 TRPC4beta/mu-opioid, DAMGO EC20, Fluo-4 Ca2+ flux; active compounds read high; B-score at 10 µM; 0.42% of 310,000 active; AID 2227;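 active means B-score of calcium response area above 5 SD of library B-scores, with initial fluorescence ratio within 5 SD of library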;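 further: B-score of integrated fluorescence ratio over time as area under calcium response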
TRPC6 act – activators of mouse TRPC6 channel | HEK293-TRPC6 membrane potential dye fluorescence; active compounds read high | 0.13% of 310,000 active | AID 2550 | B-score at 10 µM;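 active means B-score of the integrated fluorescence ratio above library mean plus 3 SD, and starting fluorescence ratio within library mean plus 5 SD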;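 further: higher score means more depolarization so channel activation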
TRPC4 block – TRPC4 (mouse) channel inhibition | B-score at 10 µM | Q9QUQ5 | 0.39% of 300,000 active | HEK293 TRPC4beta/mu-opioid, DAMGO-evoked Fluo4 calcium flux; active compounds read low;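 active means B-score over 3 SD under the library average, no early fluorescence shift, positive overall ratio signal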
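Assay system: Stable TRPC4beta/mu-opioid receptor HEK293 cells | Reagent: DAMGO in two steps, submaximal then maximal | Compound dosing: Single concentration per test compound | Signal: Fluo4 Ca2+ flux fluorescence | Evaluation: Per-well B score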
TRPC4 agonist – activators of mouse TRPC4 channel. AID 2237. 0.49% of 310,000 active. HEK293 TRPC4beta/mu-opioid, Fluo4 calcium fluorescence; active compounds read high. B-score at 10 µM. Q9QUQ5;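 active means B-score above 5 SD of library B-scores, and initial fluorescence ratio not above library mean plus 5 SD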;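 further: positive B-score marks a calcium rise read as TRPC4 activation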
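Assay system: HEK293 stable line with TRPC4beta plus mu-opioid receptor; schedule: 45 min room-temperature Fluo4 loading, 110 s read; technique: kinetic Fluo4 calcium fluorescence; evaluation: integrated baseline-normalised fluorescence ratio, converted to per-well B score; controls: buffer (low) and maximal DAMGO (high)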
TRPC6 inhibitor – blocks the mouse TRPC6 cation channel | 1.1% of 310,000 active | B-score at 10 µM | Q61143 | HEK293-TRPC6, membrane potential dye, ACh-evoked depolarization; active compounds read low;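 active means B-score under library mean minus 3 SD, initial fluorescence not abnormally high, positive integrated signal ratio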;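 further: B-score derived from integrated fluorescence ratio over the kinetic read; more negative B-score means stronger inhibition of depolarization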
TRPC4 sel inh 2 – mouse TRPC4 off-target activity of TRPC6 inhibitors, second screen. inhibition, % at 10 µM. HEK293 TRPC4/MOR, membrane potential dye fluorescence; channel activated by saturating DAMGO dose. AID 2776. 42% of 920 active. shares compounds with TRPC6 inhibitor;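 active means compounds whose fluorescence signal differed from control wells by over 3 SD, either direction, in both duplicate plates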
TRPC4 spec – tests whether TRPC6 inhibitors also affect mouse TRPC4 | HEK293 TRPC4/mu-opioid, membrane potential fluorescence | AID 2777 | shares compounds with TRPC6 inhibitor | 61% of 920 active | activity change, negative = inhibition, % at 10 µM;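 active means rise or fall in signal beyond 3 SD of buffer-only wells in both replicate plates, either sign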;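 further: integrated kinetic ratio of fluorescence range over baseline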
HEK293 MPD ctr 2-1 – parental HEK293 nonspecific activity of TRPC6 inhibitors, second screen; shares compounds with TRPC6 inhibitor; parental HEK293 membrane potential dye fluorescence; maximal acetylcholine challenge after compound addition; signal change vs control, % at 10 µM; 31% of 920 active;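 active means membrane potential signal moving either way by over 3 SD of the maximum-effect control, in both duplicate plates, meaning non-specific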
HEK293 MPD ctr-1 – counter-screen for TRPC6 inhibitors: effect in parental HEK293 cells; shares compounds with TRPC6 inhibitor; parental HEK293 membrane potential dye fluorescence; membrane potential signal change, % at 10 µM; 60% of 920 active; AID 2780;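 active means membrane potential signal shifting up or down by more than 3 SD of buffer-only wells, on both duplicate plates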
HEK293 MPD ctr-2 – parental HEK293 nonspecific activity of TRPC6 modulators; shares compounds with TRPC6 inhibitor; membrane potential dye fluorescence; membrane potential signal change, % at 10 µM; 51% of 2,400 active; AID 488924;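 active means membrane potential signal moves up or down beyond 5 SD from buffer-only wells, on both duplicate plates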
HEK293 MPD ctr 2-2 – parental HEK293 nonspecific activity of TRPC6 modulators, second screen | membrane potential dye fluorescence; after compound, maximal acetylcholine stimulation | 14% of 2,400 active | inhibition, % at 10 µM | shares compounds with TRPC6 inhibitor;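 active means membrane potential signal drops by more than 5 SD from the mean control signal, in both duplicate plates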;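 further: plate controls were acetylcholine ECmax control wells for no effect and buffer only wells for full effect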
TRPC4/MOR mod – selectivity of TRPC6 modulators against mouse TRPC4. shares compounds with TRPC6 inhibitor. HEK293 TRPC4/mu-opioid, membrane potential fluorescence. percent change from control (negative = decrease, positive = increase), % at 10 µM. 69% of 2,400 active;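 active means membrane potential signal moved up or down beyond 5 SD of buffer control wells, in both duplicate plates, actives on both sides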;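 further: plate controls were assay buffer wells for no effect and DAMGO maximal-effect wells for full effect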
TRPC4/MOR inh 2 – second check of whether TRPC6 modulators also affect mouse TRPC4; inhibition, % at 10 µM; HEK293 TRPC4/mu-opioid, membrane potential dye fluorescence; stimulated with maximal-effect DAMGO; shares compounds with TRPC6 inhibitor; 55% of 2,400 active;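 active means drop in membrane potential signal beyond 5 SD of the control wells in both duplicate plates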;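 further: TRPC4 counter screen for TRPC6 hits run under conditions tuned for TRPC6 not TRPC4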
TRPC6 inh conf – mouse TRPC6 inhibitor confirmation; shares compounds with TRPC6 inhibitor; inhibition, % at 10 µM; AID 488960; 43% of 3,300 active; HEK293-TRPC6, membrane potential dye, ACh-evoked depolarization;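 active means fluorescence ratio falls more than 5 SD below the full-stimulation control mean, in both duplicate runs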;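 further: integrated fluorescence ratio of peak minus minimum over baseline after agonist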
TRPC6 act confirm – confirmation of mouse TRPC6 activators; shares compounds with TRPC6 inhibitor; AID 488961; 11% of 2,800 active; HEK293-TRPC6 membrane potential dye fluorescence, FDSS; activation, % at 10 µM;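 active means ratio signal rise beyond 5 SD above unstimulated control wells' mean, seen in both duplicate runs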;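 further: plate controls were buffer EC0 wells for no effect and acetylcholine ECmax response for full effect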
Numbers without * were called inactive; i = inactive; . = no result given. Shown are actives, neighbours in structure and some others; about 2.3% of the full set was active somewhere.

SMILES	FID counter	TRPC4 potent	TRPC6 act	TRPC4 block	TRPC4 agonist	TRPC6 inhibitor	HEK293 MPD ctr-2	HEK293 MPD ctr 2-2	TRPC4/MOR mod	TRPC4/MOR inh 2	TRPC6 inh conf	TRPC6 act confirm	others
CCC(C)(C)n1nnnc1C(c1ccc2ncccc2c1)N1CCCC(C)C1 (configuration not stated)	-20.4	i	i	i	i	-7.22*	.	.	.	.	i	.	TRPC4 sel inh 2=i;TRPC4 spec=27.2%*;HEK293 MPD ctr 2-1=i;HEK293 MPD ctr-1=15.7%*
COc1ccccc1-c1cc(C(=O)N/N=C\c2cn(C)nc2C)c2ccccc2n1	-36.9	i	i	i	i	-5.91*	i	i	i	i	44.0%*	.
O=C1/C(=C/c2ccc([N+](=O)[O-])cc2)C=C(c2ccccc2)N1c1ccccc1	2.4	i	i	i	i	i	.	.	.	.	.	.
CN(C)CCNc1c2c(nc3ccccc13)CCC2	45.0*	i	i	i	i	-9.05*	-202.5%*	110.5%*	-36.5%*	77.0%*	74.0%*	i
CC1(C)CN=c2s/c(=C\c3ccc(Cl)cc3)c(=O)n2C1	6.8	16*	i	i	i	-7.26*	.	.	.	.	i	i	TRPC4 sel inh 2=54.0%*;TRPC4 spec=-10.3%*;HEK293 MPD ctr 2-1=i;HEK293 MPD ctr-1=i
CC(=O)c1cc2c(cc1NC(=O)c1cnc(C)cn1)OCO2	-2.0	i	i	i	i	-11.2*	.	.	.	.	i	i	TRPC4 sel inh 2=73.5%*;TRPC4 spec=-28.1%*;HEK293 MPD ctr 2-1=i;HEK293 MPD ctr-1=-412.5%*
Cc1cccc(-c2cc3nc(C)cc(NCCCN(C)C)n3n2)c1	34.9	13*	i	i	i	-7.23*	-194.5%*	74.5%*	-40.0%*	60.5%*	55.5%*	i
CCN1CCN(Cc2nnc(-c3ccc(C)cc3)o2)CC1	-2.7	i	i	i	i	i	.	.	.	.	.	.
CCc1cc(=O)oc2c(C)c(OCC(=O)NC3CC(C)(C)NC(C)(C)C3)ccc12	18.3	i	i	i	i	-5.72*	-150.0%*	i	-31.0%*	36.5%*	38.0%*	i
O=C(/C=C/c1ccc2c(c1)OCO2)Nc1c(C(=O)O)[nH]c2ccccc12	-29.5	i	14.5*	i	i	i	i	i	16.0%*	i	i	54.0%*
CCCOc1ccc(C(=O)CCN2CCCCC2)cc1	0.7	i	i	i	i	-5.36*	149.5%*	i	23.5%*	i	i	.
COc1ccc(CCNC(=O)c2c(-c3ccccc3)noc2C)cc1OC	-10.3	i	i	i	i	i	.	.	.	.	.	.
CC(Oc1ccc(F)cc1)C(=O)Nc1cc(S(=O)(=O)N2CCOCC2)ccc1N1CCCCC1 (configuration not stated)	.	i	i	i	i	i	.	.	.	.	.	.
CCCCOc1ccc(C(=O)NCC(=O)NCC(c2ccc(F)cc2)N2CCOCC2)cc1 (configuration not stated)	.	i	i	i	i	i	.	.	.	.	.	.
O=C(NNS(=O)(=O)c1ccccc1)Nc1ccc(F)cc1	-0.6	i	i	i	i	i	.	.	.	.	.	.
CN1CCc2c1nc1ccccc1c2NC(=O)CN1CCCC1	16.2	i	i	i	i	-6.49*	-278.0%*	i	-46.0%*	46.0%*	i	i
COc1ccc(S(=O)(=O)N2CCC(C(=O)N[C@@H](C)C(=O)NC3CCCC3)CC2)cc1	-20.2	i	i	i	i	i	.	.	.	.	.	.
CCCc1nc2ccccc2c(NC(=O)CN(CC)CC)c1CC	10.3	i	i	i	i	i	.	.	.	.	.	.
CC(C)[N+](C)(CCOC(=O)C1c2ccccc2Oc2ccccc21)C(C)C	2.9	i	i	i	i	-9.46*	.	.	.	.	105.3%*	i	TRPC4 sel inh 2=i;TRPC4 spec=i;HEK293 MPD ctr 2-1=-18.0%*;HEK293 MPD ctr-1=i
CCCCCCC(=O)N1CCC(c2nc3c(nnn3Cc3ccccc3Cl)c(=O)[nH]2)CC1	-21.3	i	14.3*	i	i	-10.7*	131.0%*	i	22.5%*	i	73.5%*	127.0%*
CCC(=O)NC(c1ccc(Cl)cc1Cl)c1ccc2cccnc2c1O (configuration not stated)	-26.1	i	i	i	i	i	.	.	.	.	.	.
Cc1ccc(NC(=O)C(C)OC(=O)CCC2CCCCC2)cc1 (configuration not stated)	.	i	i	i	i	i	.	.	.	.	.	.
CCOCCn1c(=O)c2c(nc3n2CC(C)CN3CCc2ccccc2)n(C)c1=O (configuration not stated)	-50.6	i	i	i	i	i	.	.	.	.	.	.
COc1ccc(OCCN(C)CC(=O)Nc2c(C)cccc2C)cc1	-15.6	i	i	i	i	i	.	.	.	.	.	.
Cc1cc(C)c2c(c1)c1nnc(SCCN3CCCCC3)nc1n2C	4.8	i	i	i	i	i	.	.	.	.	.	.
CN(C)CCCNc1c2ccccc2nc2ccccc12	28.4	i	i	-6*	i	-10.7*	-267.5%*	177.0%*	-43.5%*	78.5%*	88.5%*	i
CCCCS(=O)(=O)N1CCN(S(=O)(=O)c2cccs2)CC1	-5.2	i	i	i	i	i	.	.	.	.	.	.
